Measured values from ChEMBL document CHEMBL3616379, “From carbohydrates to drug-like fragments: Rational development of novel α-amylase inhibitors” (Bioorg Med Chem, 2015).
One block for each compound: values may come before it. Calls of active or inactive are those of the source. The rule behind the calls is not given here.

Columns and labels:
[1] = biological target: T1, Pancreatic alpha-amylase (Sus scrofa, UniProt P00690); experiment: Inhibition of porcine pancreatic alpha-amylase using soluble starch as substrate after 30 mins by Bernfeld method
T1 sequence (P00690 whole entry): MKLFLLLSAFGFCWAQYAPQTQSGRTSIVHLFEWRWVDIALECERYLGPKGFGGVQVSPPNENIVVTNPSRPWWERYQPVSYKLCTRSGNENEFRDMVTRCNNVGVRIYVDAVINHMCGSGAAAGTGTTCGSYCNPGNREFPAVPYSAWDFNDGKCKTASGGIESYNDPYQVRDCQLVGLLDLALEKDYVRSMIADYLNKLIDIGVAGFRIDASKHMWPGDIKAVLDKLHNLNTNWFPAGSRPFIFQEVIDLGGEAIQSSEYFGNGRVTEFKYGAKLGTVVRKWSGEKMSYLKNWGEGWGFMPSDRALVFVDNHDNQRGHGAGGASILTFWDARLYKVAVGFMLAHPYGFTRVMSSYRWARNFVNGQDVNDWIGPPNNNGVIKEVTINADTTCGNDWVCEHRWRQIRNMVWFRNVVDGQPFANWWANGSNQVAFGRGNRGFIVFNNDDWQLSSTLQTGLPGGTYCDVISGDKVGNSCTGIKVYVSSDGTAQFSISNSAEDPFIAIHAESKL

[2] = biological target: T1, Pancreatic alpha-amylase; experiment: Inhibition of porcine pancreatic alpha-amylase using DP17 amylose as substrate preincubated for 5 mins followed by substrate addition by copper-bicinchoninate method
[3] = biological target: Alpha-amylase type A isozyme (Hordeum vulgare, UniProt P00693); experiment: Inhibition of recombinant barley alpha-amylase isozyme-1 using DP17 amylose as substrate preincubated for 5 mins followed by substrate addition by copper-bicinchoninate method
Alpha-amylase type A isozyme, sequence (P00693 whole entry): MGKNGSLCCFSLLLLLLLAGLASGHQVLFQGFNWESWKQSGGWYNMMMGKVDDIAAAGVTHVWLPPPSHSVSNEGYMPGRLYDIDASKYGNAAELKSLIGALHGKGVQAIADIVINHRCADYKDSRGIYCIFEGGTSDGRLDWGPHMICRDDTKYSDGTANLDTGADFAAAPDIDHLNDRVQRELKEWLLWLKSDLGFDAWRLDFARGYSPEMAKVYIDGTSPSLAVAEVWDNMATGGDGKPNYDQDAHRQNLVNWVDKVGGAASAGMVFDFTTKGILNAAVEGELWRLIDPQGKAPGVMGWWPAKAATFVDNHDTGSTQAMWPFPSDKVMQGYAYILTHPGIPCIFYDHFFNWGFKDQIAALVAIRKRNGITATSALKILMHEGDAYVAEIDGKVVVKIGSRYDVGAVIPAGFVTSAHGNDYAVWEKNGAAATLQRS

[4] = biological target: T2, Alpha-amylase 1A (Homo sapiens) (UniProt P0DUB6); experiment: Inhibition of human salivary alpha-amylase using GalG2CNP as substrate at 200 uM by UV-Vis spectrophotometric analysis
T2 sequence (whole entry): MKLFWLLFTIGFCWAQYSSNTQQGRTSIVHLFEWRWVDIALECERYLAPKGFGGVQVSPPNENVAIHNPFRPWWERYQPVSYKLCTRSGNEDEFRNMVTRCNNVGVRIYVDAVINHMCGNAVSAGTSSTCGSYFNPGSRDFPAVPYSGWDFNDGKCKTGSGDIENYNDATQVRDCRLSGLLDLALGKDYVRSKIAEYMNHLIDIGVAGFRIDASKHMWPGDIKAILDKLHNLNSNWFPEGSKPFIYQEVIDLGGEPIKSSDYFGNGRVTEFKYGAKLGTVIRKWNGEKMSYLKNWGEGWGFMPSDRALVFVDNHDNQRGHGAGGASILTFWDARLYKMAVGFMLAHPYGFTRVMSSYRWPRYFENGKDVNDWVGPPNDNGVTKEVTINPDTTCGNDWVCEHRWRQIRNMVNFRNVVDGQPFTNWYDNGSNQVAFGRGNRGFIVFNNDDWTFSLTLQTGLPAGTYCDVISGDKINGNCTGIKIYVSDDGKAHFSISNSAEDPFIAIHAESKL
Procedure, shortened: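 Single-concentration test at 200 μM inhibitor against human salivary α-amylase (2 nM) with GalG2CNP substrate, 50 mM MES pH 6.0 containing 5 mM Ca(OAc)2, 51.5 mM NaCl, 152 mM NaN3, 37°C. Chloronitrophenol liberation monitored continuously at 400 nm by UV-Vis spectrophotometry.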

[5] = biological target: Heat shock protein HSP 90-beta (Homo sapiens, UniProt P08238); experiment: Inhibition of HSP90 (unknown origin)
Heat shock protein HSP 90-beta, sequence (P08238 whole entry): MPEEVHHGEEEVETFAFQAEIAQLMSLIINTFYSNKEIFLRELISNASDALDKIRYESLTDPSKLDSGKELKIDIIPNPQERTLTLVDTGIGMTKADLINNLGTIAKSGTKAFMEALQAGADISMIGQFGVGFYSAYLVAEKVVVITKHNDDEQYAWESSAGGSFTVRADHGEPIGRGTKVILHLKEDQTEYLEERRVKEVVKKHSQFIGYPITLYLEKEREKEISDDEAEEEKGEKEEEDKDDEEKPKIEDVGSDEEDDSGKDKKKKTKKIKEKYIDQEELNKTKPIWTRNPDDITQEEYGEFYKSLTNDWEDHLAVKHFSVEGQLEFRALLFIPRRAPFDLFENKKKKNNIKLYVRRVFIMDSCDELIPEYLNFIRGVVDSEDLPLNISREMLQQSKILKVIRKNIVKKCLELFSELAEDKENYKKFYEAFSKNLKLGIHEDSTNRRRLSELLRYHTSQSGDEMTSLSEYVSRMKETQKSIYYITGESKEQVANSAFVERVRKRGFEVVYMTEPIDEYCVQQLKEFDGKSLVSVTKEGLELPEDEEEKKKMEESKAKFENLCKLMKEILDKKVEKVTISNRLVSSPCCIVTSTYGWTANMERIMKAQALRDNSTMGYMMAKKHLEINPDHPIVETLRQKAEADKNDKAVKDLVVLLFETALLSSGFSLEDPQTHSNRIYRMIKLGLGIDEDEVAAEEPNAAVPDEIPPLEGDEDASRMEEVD

- Ki [1]: 48 µM
Structure (SMILES): O=C(/C=C/c1ccccc1)c1ccccc1 [CHALCONE]

- Ki [2]: < 10000 µM
- Ki [3]: < 10000 µM
Structure (SMILES): O=S(=O)(O)O[C@@H](CO)[C@@H](O)CN1C[C@@H](O)[C@H](O)[C@H]1CO

- inhibition [4]: inactive
- IC50 [5]: > 50 µM
Structure (SMILES): CCc1cc(C(=O)Cn2cnc3ccccc32)c(O)cc1O
